Measured values taken from ChEMBL document CHEMBL4177680, “Discovery of a Potent, Selective T-type Calcium Channel Blocker as a Drug Candidate for the Treatment of Generalized Epilepsies” (J Med Chem, 2017).

Experiments:
Salmonella typhimurium [1] = test: Mutagenicity in Salmonella typhimurium TA100 assessed as increase in number of revertants in presence of rat liver S9 fraction by Ames test relative to control; type: toxicity, organism-based; conditions: salmonella enterica subsp. enterica serovar typhimurium
Salmonella typhimurium [2] = test: Mutagenicity in Salmonella typhimurium TA98 assessed as increase in number of revertants in presence of rat liver S9 fraction by Ames test relative to control; type: toxicity, organism-based; conditions: salmonella enterica subsp. enterica serovar typhimurium
[3] = Drug metabolism in human plasma at 10 uM after 6 hrs by LC-MS/MS method; type: ADME, cell-free; conditions: read-out: Drug metabolism
[4] = Clearance in Wistar rat at 1 mg/kg, iv administered via 5 mins infusion by LC-MS/MS method; type: ADME, organism-based; conditions: in vivo
[5] = Intrinsic clearance in Wistar rat liver microsomes assessed per mg of protein at 1 uM after 15 mins in presence of NADPH regenerating system by LC-MS/MS method; type: ADME, microsome; conditions: read-out: CLH
[6] = Intrinsic clearance in human liver microsomes assessed per mg of protein at 1 uM after 15 mins in presence of NADPH regenerating system by LC-MS/MS method; type: ADME, microsome; conditions: read-out: CLH
[7] = Free drug level in Wistar rat brain at 10 mg/kg administered via oral gavage measured after 1 hr by rapid equilibrium dialysis method; type: ADME, organism-based; conditions: in vivo
[8] = Drug level in Wistar rat cerebrospinal fluid at 10 mg/kg administered via oral gavage measured after 1 hr by LC-MS/MS method; type: ADME, organism-based; conditions: read-out: Drug uptake
In short: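 Wistar rats given 10 mg/kg po and killed at 1 h. Brain, plasma and CSF concentrations measured; free brain and plasma levels reported from unbound fractions. Mean ± SD, n = 3.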

[9] = Total drug level in Wistar rat brain at 10 mg/kg administered via oral gavage measured after 1 hr by LC-MS/MS method; type: ADME, organism-based; conditions: read-out: Drug uptake
[10] = Chemical stability of the compound in amorphous form at room temperature; type: physicochemical
Rattus norvegicus [11] = test: Unbound Cmax in spontaneously hypertensive Wistar-Kyoto rat at 30 mg/kg, po; type: ADME, organism-based; conditions: in vivo
[12] = Intrinsic clearance in monkey liver microsomes assessed per mg of protein at 1 uM after 15 mins in presence of NADPH regenerating system by LC-MS/MS method; type: ADME, Macaca mulatta, microsome; conditions: rhesus monkey, read-out: CLH
Cavia porcellus = test: Unbound Cmax in Dunkin-Hartley guinea pig at 30 mg/kg, po; type: ADME, organism-based; conditions: in vivo
[13] = Clearance in NMRI mouse at 1 mg/kg, iv as slow bolus dose by LC-MS/MS method; type: ADME, organism-based; conditions: in vivo
Cynomolgus monkey = test: Unbound Cmax in cynomolgus monkey at 1000 mg/kg, po; type: ADME, organism-based, Macaca fascicularis; conditions: in vivo
[14] = Clearance in Beagle dog at 1 mg/kg, iv administered via 15 mins infusion by LC-MS/MS method; type: ADME, organism-based, Canis lupus familiaris; conditions: in vivo
[15] = Half life in Wistar rat at 1 mg/kg, iv administered via 5 mins infusion by LC-MS/MS method; type: ADME, organism-based; conditions: in vivo
Canis familiaris = test: Unbound Cmax in Beagle dog at 10 mg/kg, po; type: ADME, organism-based, Canis lupus familiaris; conditions: in vivo
[16] = Oral bioavailability in Wistar rat at 10 mg/kg administered via gavage by LC-MS/MS method; type: ADME, organism-based; conditions: in vivo
[17] = Cmax in Wistar rat plasma at 10 mg/kg administered via oral gavage by LC-MS/MS method; type: ADME, organism-based; design: dose 10 mg/kg, route oral
[18] = Fraction unbound in audiogenic seizure-sensitive juvenile DBA/2J mouse brain at 100 mg/kg administered via oral gavage measured at 3 hrs; type: ADME, organism-based; conditions: in vivo
Rattus norvegicus [19] = test: Unbound Cmax in normotensive Wistar rat at 30 mg/kg, po; type: ADME, organism-based; conditions: in vivo
[20] = Clearance in cynomolgus monkey at 1 mg/kg, iv administered via 15 mins infusion by LC-MS/MS method; type: ADME, organism-based, Macaca fascicularis; conditions: in vivo
[21] = Fraction unbound in Wistar rat plasma at 10 mg/kg administered via oral gavage measured after 1 hr by rapid equilibrium dialysis method; type: ADME, organism-based; conditions: in vivo
[22] = Covalent protein binding in human liver microsomes at 10 uM after 1 hr in presence of NADPH regenerating system by liquid scintillation counting method; type: ADME, microsome
[23] = Drug level in human plasma treated with N-(1-(3,4-Difluorobenzyl)-1H-pyrazol-3-yl)-2-(1H-indol-5-yl)acetamide at 10 uM by LC-MS/MS method; type: ADME, cell-free
[24] = Drug level in rat plasma treated with N-(1-(3,4-Difluorobenzyl)-1H-pyrazol-3-yl)-2-(1H-indol-5-yl)acetamide at 10 uM by LC-MS/MS method; type: ADME, cell-free
[25] = Half life in rat plasma at 10 uM by LC-MS/MS method; type: ADME, cell-free
[26] = Drug metabolism in rat plasma assessed as 3-amino-1-(3,4-difluorobenzyl)pyrazole formation at 10 uM by LC-MS/MS method; type: ADME, cell-free
[27] = Drug metabolism in human plasma assessed as 3-amino-1-(3,4-difluorobenzyl)pyrazole formation at 10 uM by LC-MS/MS method; type: ADME, cell-free
[28] = Half life in human plasma at 10 uM by LC-MS/MS method; type: ADME, cell-free
MDR1 [29] = test: Apparent permeability across basolateral to apical side in MDCK cells expressing MDR1 at 1 uM measured every 30 mins for 2 hrs; type: ADME, cell-based, Canis lupus familiaris; conditions: dog
MDR1 [30] = test: Apparent permeability across apical to basolateral side in MDCK cells expressing MDR1 at 1 uM measured every 30 mins for 2 hrs; type: ADME, cell-based, Canis lupus familiaris; conditions: dog

Nc1nc(Cc2ccc(F)c(F)c2)cs1
fold change (FC) (Salmonella typhimurium [1]): 1.1 | fold change (FC) (Salmonella typhimurium [2]): 2.7

Nc1ccn(CC2CCC(F)(F)CO2)n1 (stereo in doubt; 14b)
fold change (FC) (Salmonella typhimurium [1]): 2.5 | fold change (FC) (Salmonella typhimurium [2]): 1.1

Nc1cnn(Cc2ccc(F)c(F)c2)n1
fold change (FC) (Salmonella typhimurium [1]): 3.3 | fold change (FC) (Salmonella typhimurium [2]): 1.3

N#Cc1ccc(Cn2ccc(N)n2)cc1F
fold change (FC) (Salmonella typhimurium [1]): 2.2 | fold change (FC) (Salmonella typhimurium [2]): 1.2

Nc1ccn(CC2CCC(F)(F)CO2)n1 (stereo in doubt; 14a)
fold change (FC) (Salmonella typhimurium [1]): 1.3 | fold change (FC) (Salmonella typhimurium [2]): 1.4

Nc1ccn(Cc2ccccc2)n1
fold change (FC) (Salmonella typhimurium [1]): 30.3 | fold change (FC) (Salmonella typhimurium [2]): 15.3

CC(C)c1ccc(CC(=O)Nc2ccn(Cc3ccccc3)n2)cc1
metabolised at 6 h, 10 µM [3]: 4%

CC(C)c1ccc(CC(=O)Nc2ccn(CC3CCC(F)(F)CO3)n2)cc1 (stereo in doubt; 15a)
clearance [4]: > 100 mL/min/kg | microsomal CLint at […], 1 µM [5]: > 500 µL/min/mg | microsomal CLint at […], 1 µM [6]: 43 µL/min/mg

COc1ccc(C2(C(=O)Nc3ccn(Cc4ccccc4)n3)CC2)cc1
metabolised at 6 h, 10 µM [3]: < 1%

O=C(Cc1ccc(C2(F)COC2)cc1)Nc1ccn(Cc2ccc(F)c(F)c2)n1
Drug uptake(free) [7]: 63 nM | concentration at 1 h [8]: 135 nM | concentration at 1 h [9]: 2.99 µM

COc1ccc(Cn2ccc(N)n2)cc1
fold change (FC) (Salmonella typhimurium [1]): 20.8 | fold change (FC) (Salmonella typhimurium [2]): 8

O=C(Cc1ccc2cc[nH]c2c1)Nc1ccn(Cc2ccc(F)c(F)c2)n1
concentration at 1 h [8]: 50 nM | Stability [10]: Unstable | concentration at 1 h [9]: 4.11 µM

Nc1ccn(Cc2ccc(F)cc2)n1
fold change (FC) (Salmonella typhimurium [1]): 10.2 | fold change (FC) (Salmonella typhimurium [2]): 4.1

CC(C(=O)Nc1ccn(Cc2ccc(F)cc2)n1)c1ccc(N(C)C)cc1 (racemic)
metabolised at 6 h, 10 µM [3]: 7%

Nc1ncn(Cc2ccc(F)c(F)c2)n1
fold change (FC) (Salmonella typhimurium [1]): 1.1 | fold change (FC) (Salmonella typhimurium [2]): 1.1

CC(C)(C)c1ccc(CC(=O)Nc2ccn(Cc3ccc(C#N)cn3)n2)cc1
Drug uptake(free) [7]: 6.1 nM | microsomal CLint at […], 1 µM [6]: 6 µL/min/mg

N#Cc1nc(Cn2ccc(N)n2)ccc1F
fold change (FC) (Salmonella typhimurium [1]): 1.4 | fold change (FC) (Salmonella typhimurium [2]): 1.2

Cn1ncc2cc(CC(=O)Nc3cnn(Cc4ccc(F)c(F)c4)n3)ccc21
Drug uptake(free) [7]: 63 nM

N#Cc1ccc(Cn2ccc(NC(=O)Cc3ccc(C4(C(F)(F)F)CC4)cc3)n2)nc1 [APINOCALTAMIDE]
clearance [4]: 24 mL/min/kg | fCmax (Rattus norvegicus [11]): 90 nM | microsomal CLint at […], 1 µM [12]: 9 µL/min/mg | fCmax (Cavia porcellus): 140 nM | clearance [13]: 13 mL/min/kg | Drug uptake(free) [7]: 29 nM | fCmax (Cynomolgus monkey): 160 nM | microsomal CLint at […], 1 µM [5]: 59 µL/min/mg | clearance at […] [14]: 0.9 mL/min/kg | half-life [15]: 150 min | fCmax (Canis familiaris): 140 nM | bioavailability [16]: 75% | microsomal CLint at […], 1 µM [6]: 24 µL/min/mg | Cmax [17]: 1900 nM | Drug uptake(free) [18]: 244 nM | fCmax (Rattus norvegicus [19]): 190 nM | clearance at […] [20]: 5.5 mL/min/kg

Cn1ncc2cc(CC(=O)Nc3ccn(Cc4ccc(F)c(F)c4)n3)ccc21
Drug uptake(free) [7]: 51 nM | concentration at 1 h [8]: 92 nM | Cp(f) [21]: 72 nM

N#Cc1ccc(Cn2ccc(N)n2)nc1
fold change (FC) (Salmonella typhimurium [1]): 1.3 | fold change (FC) (Salmonella typhimurium [2]): 1

[3H]c1cc(NC(=O)Cc2ccc(C3(C(F)(F)F)CC3)cc2)nn1Cc1ccc(C#N)cn1
PB [22]: 72 pmol/mg/h

Nc1ccn(Cc2ccc(F)c(F)c2)n1
Drug metabolism [23]: Metabolite_Detected | Drug metabolism [24]: Metabolite_Detected | fold change (FC) (Salmonella typhimurium [1]): 1.2 | fold change (FC) (Salmonella typhimurium [2]): 2.7

N#Cc1cc(Cn2ccc(N)n2)ccc1F
fold change (FC) (Salmonella typhimurium [1]): 1.5 | fold change (FC) (Salmonella typhimurium [2]): 1.5

CCc1cc(CC(=O)Nc2ccn(Cc3ccc(C#N)cn3)n2)ccc1OCC(F)(F)F
Drug uptake(free) [7]: 4.8 nM

N#Cc1ccc(Cn2ccc(N)n2)cc1
fold change (FC) (Salmonella typhimurium [1]): 1.1 | fold change (FC) (Salmonella typhimurium [2]): 1.5

O=C(Cc1ccc2[nH]ccc2c1)Nc1ccn(Cc2ccc(F)c(F)c2)n1
half-life at 10 µM [25]: 300 min | Drug uptake(free) [7]: 52 nM | concentration at 1 h [8]: 164 nM | Drug metabolism [26]: Metabolite_Detected | Drug metabolism [27]: Metabolite_Detected | Stability [10]: Unstable | half-life at 10 µM [28]: 120 min | concentration at 1 h [9]: 4.68 µM

CC(C)(C)c1ccc(CC(=O)Nc2ncn(Cc3ccc(F)c(F)c3)n2)cc1
Drug uptake(free) [7]: 2.4 nM

Cc1ccc(Cn2ccc(N)n2)cc1
fold change (FC) (Salmonella typhimurium [1]): 19.8 | fold change (FC) (Salmonella typhimurium [2]): 15.1

N#Cc1cn(Cc2ccc(F)c(F)c2)nc1N
fold change (FC) (Salmonella typhimurium [1]): 1.1 | fold change (FC) (Salmonella typhimurium [2]): 1.1

Cn1c(=O)oc2cc(CC(=O)Nc3ccn(Cc4ccc(F)c(F)c4)n3)ccc21
Papp B→A at 2 h, 1 µM (MDR1 [29]): 59 ×10⁻⁶ cm/s | Papp A→B at 2 h, 1 µM (MDR1 [30]): 11 ×10⁻⁶ cm/s
